Data set [1] deals with Human immunodeficiency virus type 1 reverse transcriptase (Human immunodeficiency virus 1, UniProt Q72547). Briefly: Inhibition of HIV1 recombinant reverse transcriptase assessed as incorporation of [32P]GTP into poly(rC).oligo(dG) (rCdG) homopolymer template primer. Summed up:
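Purified recombinant HIV-1 RT, p66/51 heterodimer. Activity followed by [32P]GTP incorporation into poly(rC)·oligo(dG) homopolymer template-primer. IC50 taken as the mean of at least two separate experiments.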

Data set [2] is described as follows: Cytotoxicity against human MT4 cells by MTT assay. It counts as cell-based.

The IC50 is the concentration that gives 50% inhibition. Consider `COC(=O)c1cc(/C(=C\CCN2CCOC2=O)c2cc(C)c3onc(OC)c3c2)cc(C)c1OC`, for which the IC50 in data set [1] worked out at 0.63 µM. Consider `COC(=O)c1cc(/C(=C/CCN2CCOC2=O)c2cc(C)c3onc(OC)c3c2)cc(C)c1OC`, for which the IC50 in data set [1] is 18.2 µM.

`COC(=O)c1cc(/C(=C/CCN2CCOC2=O)c2cc(C)c3onc(OC)c3c2)cc(Cl)c1OC`: the concentration for half-maximal inhibition (IC50) in data set [1] was determined as 5.88 µM. Turning to `COc1noc2c(C)cc(/C(=C\CCN3CCOC3=O)c3cc(C)c4oc(=O)n(C)c4c3)cc12`, the half-maximal inhibitory concentration (IC50) in data set [1] came out at 3.6 µM. In the case of `COc1noc2c(C)cc(/C(=C\CCN3CCOC3=O)c3cccc(C#N)c3)cc12`, the IC50 in data set [1] was determined as 39.2 µM. Broadly, the CC50 is the concentration that lowers cell viability or growth by half. Higher therefore signals better tolerance by the cells. Turning to `Cc1ccnc2c1NC(=O)c1cccnc1N2C1CC1` [NEVIRAPINE], the CC50 in data set [2] was greater than 200 µM. Take `COC(=O)CCC/C=C(/c1cc(C)c2onc(OC)c2c1)c1cc(C)c2oc(=O)n(C)c2c1`: in data set [1], the IC50 was 0.25 µM. In the case of `COc1noc2c(C)cc(C(=CCCN3CCOC3=O)c3cc(C)c4onc(OC)c4c3)cc12`, in data set [1], the IC50 is 0.93 µM.

(Values after ChEMBL document CHEMBL1138579, “Synthesis of alkenyldiarylmethanes (ADAMs) containing benzo[d]isoxazole and oxazolidin-2-one rings, a new series of potent non-nucleoside HIV-1 reverse transcriptase inhibitors” (Eur J Med Chem, 2009).)
